Experimental data published in article PMC2234573 (The Journal of General Physiology, 2004).
“And” between values parts separate entries of the source, which are not always exact repeats. Equal values may be shown once. Read-outs that look alike come from different tables or passages of the source.

Experiments:
[1] = tested on: Ca^2+- and ATP-sensitive nonselective cation channels (CA-NSCs); assay: Excised inside-out patch recording of CA-NSC channel gating; type: biochemical, rat; conditions: for Inhibition of Po / effect on gating (in words): cytosolic exposure, Fig. 3 A; for Prevention of inhibition by concomitantly added ATP (in words): Fig. 3 B, 100 μM ATP for PI(4,5)P2
TrpM2 = conditions: cytosolic, ref Perraud et al., 2001, Sano et al.; cited from earlier work
[2] = tested on: CA-NSC channels present in astrocytes; conditions: ref Chen et al., 2003; cited from earlier work
TrpM4b = conditions: ref Nilius et al., 2004, cited from earlier work
[3] = tested on: Ca^2+- and ATP-sensitive nonselective cation channels (CA-NSCs); type: biochemical, rat; conditions: for Effect on the i([DV]) dose response curve (in words): 1 mM nucleotide
How it was run: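 Inside-out patches from rat brain capillary endothelial cells, cultured 5–6 d, at 25°C. Pipette: 140 mM NaCl, 30 μM benzamil, pH 7.4. Bath: 140 mM KCl or NMDG-Cl, pH 7.1, plus 1 mM CaCl2. i(V) is recorded ± 70 μM DV. KCl data get linear fits; NMDG data get GHK fits with asymptotic negative-potential slope. Currents at −40 mV ± 1 mM nucleotide are normalized to in-patch control and Hill-fitted.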

[4] = tested on: Ca^2+- and ATP-sensitive nonselective cation channels (CA-NSCs); assay: Ensemble fitting of kinetic binding models to the dose response curves; type: biochemical, rat; conditions: noncompetitive model with allosteric destabilization, one subunit
How it was run: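 Custom software ensemble-fits the two-ligand extensions of a reversible-binding scheme to 18 normalized dose response curves (Po, opening and closing rates) from inside-out patches. Error function is summed squared differences between predicted and measured values. Open-state Kds are constrained by microscopic reversibility. Unliganded opening rate is fixed at its average (−40 mV, 1 mM cytosolic Ca2+).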

[5] = tested on: Ca^2+- and ATP-sensitive nonselective cation channels (CA-NSCs); conditions: read-out: [Ca2+]i required for half-maximal activation; freshly excised channels; ref Csanády and Adam-Vizi, 2003; cited from earlier work
[6] = Decay of decavanadate in bath solution measured by photometry; type: physicochemical; conditions: pH = 7.1, T = 25°C
How it was run: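 DV stock is 50 mM Na3VO4 brought to pH 2.0, kept at +4°C, used within 24 h and diluted into bath under 90 min before use. Spectra of 1 mM Na3VO4 in bath (pH 7.1, 25°C) are taken 0–8 h after preparation against a boiled same-composition blank. DV is tracked as peak absorbance at ~390 nm, and the decay is single-exponential fitted.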

[7] = read-out: K1/2 for inhibition of opening rate, 1 mM Ca2+ i, Vm −40 mV, no DV, Hill fit, deactivated channels
[8] = 70 μM DV, NaCl pipette, KCl bath

## Nc1ncnc2c1ncn2[C@@H]1O[C@H](COP(=O)(O)OP(=O)(O)OC[C@H]2OC(O)[C@H](O)[C@@H]2O)[C@@H](O)[C@H]1O (stereo partly drawn) [ADP-ribose]
[1]; 1 mM Ca2+ i, −40 mV
  Inhibition of Po / effect on gating (in words): inhibited to a variable extent
TrpM2
  Effect on TrpM2 (in words): activated

## Nc1ncnc2c1ncn2[C@@H]1O[C@H](COP(=O)(O)OP(=O)(O)O)[C@@H](O)[C@H]1O [ADP]
[2]
  Nucleotide sensitivity of astrocyte CA-NSC channels (in words): insensitive
TrpM4b
  Inhibition of TrpM4b (in words): the most potent inhibitor
[3]
  Effect on the i([DV]) dose response curve (in words): not altered
[4]
  Predicted decrease in nucleotide affinity brought upon by DV binding: ~10^5 fold
[1]; [7]
  IC50: 4.3 ± 0.5 µM
[1]; ~1.6 μM DV vs no DV
  Increase of K1/2 for inhibition of Po caused by DV: ~20 ×

## Nc1ncnc2c1ncn2[C@@H]1O[C@H](COP(=O)(O)OP(=O)(O)NP(=O)(O)O)[C@@H](O)[C@H]1O [AMPPNP]
[1]; 1 mM Ca2+ i, −40 mV
  Inhibition of Po / effect on gating (in words): effectively inhibited

## Nc1ncnc2c1ncn2[C@@H]1O[C@H](COP(=O)(O)O)[C@@H](O)[C@H]1O [AMP]
[2]
  Nucleotide sensitivity of astrocyte CA-NSC channels (in words): insensitive
[3]
  Effect on the i([DV]) dose response curve (in words): not altered
[4]
  Predicted decrease in nucleotide affinity brought upon by DV binding: ~10^3 fold
[1]; 1 mM AMP in the presence of ~8 μM DV
  Po: ~0.25
[1]; [7]
  IC50: 1.1 ± 0.2 µM
[1]; ~8 μM DV vs no DV
  Increase of K1/2 for inhibition of Po caused by DV: ~90 ×

## Nc1ncnc2c1ncn2[C@@H]1O[C@H](COP(=O)(O)OP(=O)(O)OP(=O)(O)O)[C@@H](O)[C@H]1O [ATP]
[2]
  Nucleotide sensitivity of astrocyte CA-NSC channels (in words): inhibited
TrpM4b; even millimolar [ATP]
  Fraction of TrpM4b current insensitive to nucleotide: ~20%
[3]
  Effect on the i([DV]) dose response curve (in words): not altered
[4]
  Predicted decrease in nucleotide affinity brought upon by DV binding: ~200 fold
[1]; 10 mM vs 1 mM Ca2+ i
  Increase of K1/2 for inhibition of Po: ~3 fold
[1]; (b) 10 μM total ATP, 1 mM free Ca2+, 2 mM free Mg2+
  Opening rate (normalized): 0.62 ± 0.12 (n = 3)
[1]; (c) 10 μM total ATP, 10 mM free Ca2+, 2.01 mM free Mg2+
  Opening rate (normalized): 0.61 ± 0.10 (n = 4)
[1]; (d) 100 μM total ATP, 1 mM free Ca2+, 0.184 mM free Mg2+
  Opening rate (normalized): 0.094 ± 0.043 (n = 6)
[1]; (e) 100 μM total ATP, 1 mM free Ca2+, 2.03 mM free Mg2+
  Opening rate (normalized): 0.10 ± 0.03 (n = 14)
[1]; (f) 100 μM total ATP, 1 mM free Ca2+, 9.91 mM free Mg2+
  Opening rate (normalized): 0.16 ± 0.06 (n = 6)
[1]; read-out: K1/2 for inhibition of Po, 1 mM Ca2+ i, −80 mV
  IC50: 7.3 ± 1 µM
[1]; read-out: K1/2 for inhibition of Po, 10 mM Ca2+ i, −40 mV
  IC50: 52 ± 6 µM
[1]; read-out: K1/2 for inhibition of Po, freshly excised (~10 s) channels in 100 μM Ca2+, −40 mV, tentative analysis
  IC50: 34 ± 3 µM
[1]; [7]
  IC50: 11 ± 2 µM
[1]; read-out: K1/2 for inhibition of opening rate, 1 mM Ca2+ i, −80 mV
  IC50: 8.4 ± 2 µM
[1]; read-out: K1/2 for inhibition of opening rate, 10 mM Ca2+ i, −40 mV
  IC50: 14 ± 5 µM
[1]; read-out: K1/2 for inhibition of opening rate, freshly excised (~10 s) channels in 100 μM Ca2+, −40 mV, tentative analysis
  IC50: 15 ± 2 µM
[1]; ~1.6 μM DV vs no DV
  Increase of K1/2 for inhibition of Po caused by DV: ~40 ×
[1]; −80 mV vs −40 mV
  Decrease of K1/2 for inhibition of Po: ≈ 2 fold

## Nc1ncnc2c1ncn2[C@@H]1O[C@H](CO)[C@@H](O)[C@H]1O [Ado, adenosine]
[1]
  Prevention of inhibition by concomitantly added ATP (in words): none
[1]; 1 mM Ca2+ i, −40 mV
  Inhibition of Po / effect on gating (in words): inhibited only at high concentrations

## [Ca+2] [Ca^2+]
[5]
  EC50: ~20 µM

## [O]=[V]([O-])([O-])[O][V]1(=[O])[O][V]2(=[O])[O][V](=[O])([O][V](=[O])([O-])[O-])[O][V](=[O])([O]2)[O][V]2(=[O])[O][V](=[O])([O][V](=[O])([O-])[O-])[O][V](=[O])([O]1)[O]2 (stereo not drawn) [DV, decavanadate]
[6]
  Time constant of decay in bath solution: ~4 h
[3]; [8]
  Increase of single-channel (slope) conductance relative to control: 34 ± 2% and ~30%
  Reversal potential: −1 ± 2 mV
  Slope conductance: 42 ± 3 pS
[3]; 70 μM DV, NaCl pipette, NMDG-Cl bath, n = 3
  Asymptotic conductance at negative potentials: 36 ± 0.5 pS
[3]; higher
  K1/2 for conductance relative to K1/2 for stimulation of gating: ~20 fold
[3]; read-out: K1/2 for stimulation of single-channel conductance, no nucleotides (control), −40 mV
  EC50: 1.7 ± 0.3 µM
[1]; 1 mM ADP vs control
  Increase of K1/2 for stimulation of Po caused by nucleotide: ~80 ×
[1]; 1 mM AMP vs control
  Increase of K1/2 for stimulation of Po caused by nucleotide: ~270 ×
[1]; 1 mM ATP vs control
  Increase of K1/2 for stimulation of Po caused by nucleotide: ~35 ×
[1]; read-out: K1/2 for stimulation of Po, 1 mM Ca2+ i, −40 mV, no nucleotides
  EC50: 0.09 µM

## Nc1nc2c(ncn2[C@@H]2O[C@H](COP(=O)(O)OP(=O)(O)OP(=O)(O)O)[C@@H](O)[C@H]2O)c(=O)[nH]1 [GTP]
TrpM4b
  Inhibition of TrpM4b (in words): poor inhibitors
[1]; 1 mM Ca2+ i, −40 mV
  Inhibition of Po / effect on gating (in words): compatible with inhibition

## Nc1ncnc2c1ncn2[C@@H]1O[C@H](COP(=O)(O)OP(=O)(O)OC[C@H]2O[C@@H]([n+]3cccc(C(=O)O)c3)[C@H](O)[C@@H]2O)[C@@H](O)[C@H]1OP(=O)(O)O [NAADP]
[1]; 1 mM Ca2+ i, −40 mV
  Inhibition of Po / effect on gating (in words): inhibited to a variable extent

## NC(=O)C1=CN([C@@H]2O[C@H](COP(=O)(O)OP(=O)(O)OC[C@H]3O[C@@H](n4cnc5c(N)ncnc54)[C@H](O)[C@@H]3O)[C@@H](O)[C@H]2O)C=CC1 [NADH]
[1]; 1 mM Ca2+ i, −40 mV
  Inhibition of Po / effect on gating (in words): inhibited to a variable extent

## NC(=O)C1=CN([C@@H]2O[C@H](COP(=O)(O)OP(=O)(O)OC[C@H]3O[C@@H](n4cnc5c(N)ncnc54)[C@H](OP(=O)(O)O)[C@@H]3O)[C@@H](O)[C@H]2O)C=CC1 [NADPH]
[1]; 1 mM Ca2+ i, −40 mV
  Inhibition of Po / effect on gating (in words): inhibited to a variable extent

## NC(=O)c1ccc[n+]([C@@H]2O[C@H](COP(=O)([O-])OP(=O)(O)OC[C@H]3O[C@@H](n4cnc5c(N)ncnc54)[C@H](OP(=O)(O)O)[C@@H]3O)[C@@H](O)[C@H]2O)c1 [NADP^+]
[1]; 1 mM Ca2+ i, −40 mV
  Inhibition of Po / effect on gating (in words): inhibited to a variable extent

## NC(=O)c1ccc[n+]([C@@H]2O[C@H](COP(=O)([O-])OP(=O)(O)OC[C@H]3O[C@@H](n4cnc5c(N)ncnc54)[C@H](O)[C@@H]3O)[C@@H](O)[C@H]2O)c1 [NAD^+]
[1]; 1 mM Ca2+ i, −40 mV
  Inhibition of Po / effect on gating (in words): inhibited to a variable extent
TrpM2
  Effect on TrpM2 (in words): activated

## O=P(O)(O)OC[C@H]1O[C@H](OP(=O)(O)OP(=O)(O)O)[C@H](O)[C@@H]1O [PRPP, phospho-ribosyl-PP]
[1]
  Prevention of inhibition by concomitantly added ATP (in words): none
[1]; 1 mM Ca2+ i, −40 mV
  Inhibition of Po / effect on gating (in words): failed to inhibit channel activity

## O=P(O)(O)O [Pi, Inorganic phosphate]
[1]
  Prevention of inhibition by concomitantly added ATP (in words): none
[1]; 1 mM Ca2+ i, −40 mV
  Inhibition of Po / effect on gating (in words): had little effect

## O=c1ccn([C@@H]2O[C@H](COP(=O)(O)OP(=O)(O)OP(=O)(O)O)[C@@H](O)[C@H]2O)c(=O)[nH]1 [UTP]
TrpM4b
  Inhibition of TrpM4b (in words): poor inhibitors
[1]; 1 mM Ca2+ i, −40 mV
  Inhibition of Po / effect on gating (in words): compatible with inhibition

## N=c1c2ncn3c2ncn1[C@@H]1O[C@H](COP(=O)(O)OP(=O)(O)OC[C@H]2O[C@@H]3[C@H](O)[C@@H]2O)[C@@H](O)[C@H]1O [cADP-ribose]
[1]
  Prevention of inhibition by concomitantly added ATP (in words): none
[1]; 1 mM Ca2+ i, −40 mV
  Inhibition of Po / effect on gating (in words): failed to inhibit channel activity

## Nc1nc2c(ncn2[C@@H]2O[C@@H]3COP(=O)(O)O[C@H]3[C@H]2O)c(=O)[nH]1 [cGMP]
[1]
  Prevention of inhibition by concomitantly added ATP (in words): none
[1]; 1 mM Ca2+ i, −40 mV
  Inhibition of Po / effect on gating (in words): failed to affect gating

## [O]=[V]([O-])([O-])[O-] [orthovanadate]
[3]; 1-mM orthovanadate solution (untreated, contains trace DV)
  Increase in single-channel current size: ~30%
[1]; 1-mM vanadate solution, 1 mM Ca2+ i
  Effect of vanadate solution on CA-NSC gating (in words): robust stimulation of channel gating to a Po close to unity

## O=P(O)(O)OP(=O)(O)O [pyrophosphate]
[1]; 2 mM, n = 4
  Inhibition: 92 ± 2%

## O=C[C@H](O)[C@H](O)[C@H](O)COP(=O)(O)O [ribose-5P]
[1]
  Prevention of inhibition by concomitantly added ATP (in words): none
[1]; 1 mM Ca2+ i, −40 mV
  Inhibition of Po / effect on gating (in words): failed to inhibit channel activity

## phosphatidyl inositol 4,5-bisphosphate [PI(4,5)P2]
[1]; 1 mM Ca2+ i, −40 mV
  Inhibition of Po / effect on gating (in words): affected neither CA-NSC gating
